Laboratory results taken from article PMC4102602 (European journal of oral sciences, 2013).
Like-named read-outs stand apart in the source and are kept apart here. One block for each substance: values may come before it.

Legend:
[1] = system: MC3T3-E1 osteoblast-like cells; type: cell-based, mouse; conditions: for maximal increase of MC3T3 cell attachment: solution phase concentrations as high as 50 – 200 μM, control = uncoated wells; for level of MC3T3 cell attachment / enhancement in the level of MC3T3 osteoprogenitor cell attachment / EC50: Fig. 2; for enhancement in the level of MC3T3 osteoprogenitor cell attachment: coating concentration as low as 1 μM; for EC50: read-out: half-maximal effect on MC3T3 cell attachment, peptide solution phase (coating) concentration, 30,000 cells/well, serum-free, 2 h, 37°C
Summary of the method: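 Non-tissue-culture 96-well polystyrene was coated overnight with peptide solutions, washed, aftercoated with BSA and washed again; uncoated wells served as control. MC3T3-E1 cells were grown in MEM-α with 5% FBS and 5% NCS, then plated at 30,000 cells/well in serum-free medium for 2 h at 37°C. After three PBS washes, attachment was quantified by hexosaminidase activity as % of control. Mean ± SEM, ≥3 independent cultures.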

[2] = system: MG63 human osteoblast-like cells; type: cell-based; conditions: over the range of surface concentrations shown for P3 in Fig. 3; mean ± S.E; N = at least 6
Summary of the method: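 MG63 cells grown in MEM plus NEAA with heat-inactivated 10% FBS. 96-well non-tissue-culture polystyrene plates were coated with peptide, washed, aftercoated with BSA and washed; uncoated plates served as control. Cells were seeded at 30,000/well in serum-free medium for 2 h at 37°C, washed three times with PBS, and counted by hexosaminidase activity as percent of control. Adsorbed peptide was quantified by micro BCA at 562 nm.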

[3] = system: MC3T3 cells (RGD-binding integrin receptors); type: cell-based, mouse; conditions: for residual MC3T3 cell attachment activity after preincubating cells with RGD: 30 min preincubation, 25 μM peptide coating concentration, Fig. 4A; for cell attachment activity remaining after preincubating cells with RGD: mean ± S.E, N = 5-6
Summary of the method: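 MC3T3 cells were preincubated in tubes for 30 min with RGD tripeptide (up to 500 μM) in serum-free medium with 0.1% BSA. FBS was then added to 10% v/v, and cells were pelleted (600 × g, 5 min) and washed twice. Cells were plated at 30,000/well on BSA-aftercoated polystyrene wells coated with 25 μM peptide for 2 h at 37°C. Attachment was read by hexosaminidase activity, as % of no-RGD control.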

[4] = system: MC3T3-E1 osteoblast-like cells; conditions: osteogenic cell attachment; cited from earlier work

Substance: hBSP peptide 281-293 [DB1]
- maximal increase of MC3T3 cell attachment [1]: 150-300 % of control
- maximal percentage increase in the attachment of MG63 cells [2]: 371 ± 21%
- residual MC3T3 cell attachment activity after preincubating cells with RGD ([3]; 500 μM RGD): 10-20 % of control

- EC50 [1]: ~1000 nM
Substance: hBSP peptide 278-292 [DB4]
- level of MC3T3 cell attachment ([1]; 1 μM coating solution): 380 % of control
- level of MC3T3 cell attachment ([1]; 10 μM coating solution, % of control): 540%
- level of MC3T3 cell attachment ([1]; 50 μM coating solution, % of control): 590%
- level of MC3T3 cell attachment ([1]; 100 μM coating solution, % of control): 670%
- level of MC3T3 cell attachment ([1]; 200 μM coating solution, % of control): 710%
- enhancement in the level of MC3T3 osteoprogenitor cell attachment [1]: several-fold
- maximal percentage increase in the attachment of MG63 cells [2]: 731 ± 100%
- cell attachment activity remaining after preincubating cells with RGD ([3]; 1 μM RGD, MC3T3 cells): 28 ± 10%
- cell attachment activity remaining after preincubating cells with RGD ([3]; 500 μM RGD, MC3T3 cells): 14 ± 9%

Substance: arg-gly-asp [RGD, reference compound]
- block of the attachment of cells to the hBSP peptides ([3]; soluble RGD, MC3T3 cells): 80-90%

Substance: hBSP peptide 278-290 [DB2]
- maximal percentage increase in the attachment of MG63 cells [2]: 422 ± 41%
- residual MC3T3 cell attachment activity after preincubating cells with RGD ([3]; 500 μM RGD): 10-20 % of control

Substance: hBSP peptide 279-292 [DB5]
- maximal increase of MC3T3 cell attachment [1]: 150-300 % of control

Substance: hBSP peptide 279-293 [DB3]
- maximal percentage increase in the attachment of MG63 cells [2]: 228 ± 14%

- EC50 [1]: ~1000 nM
Substance: hBSP peptide 278-293 [P3]
- enhancement in the level of MC3T3 osteoprogenitor cell attachment [1]: several-fold
- residual MC3T3 cell attachment activity after preincubating cells with RGD ([3]; 500 μM RGD): 10-20 % of control
- attachment potency greater than that of peptide P2 (281-290) [4]: 1-2 orders of magnitude

Substance: BSP peptide 278-302 [P4]
- attachment potency greater than that of peptide P2 (281-290) [4]: 1-2 orders of magnitude
